Experimental data published in ChEMBL document CHEMBL1127072, “Discovery and synthesis of methyl 2,5-dimethyl-4-[2- (phenylmethyl)benzoyl]-1H-pyrrole-3-carboxylate (FPL 64176) and analogues: the first examples of a new class of calcium channel activator” (J Med Chem, 1993).

Experiments:
Cavia porcellus [1] = species: Cavia porcellus; assay: Tested for the force increase in guinea pig atria; type: functional
Outline: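 Inotropic activity was measured on guinea pig atria paced at 1 Hz. EC50 is the concentration that raises developed tension to 50% of the isoprenaline maximum.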

Cavia porcellus [2] = species: Cavia porcellus; assay: Tested for the force value required to increase developed tension to 50% of the isoprenaline maximum at 0.3 uM; type: functional
GH3 [3] = assay: Tested for 45 [Ca2+] uptake in rat pituitary growth hormone3 (GH3) cells; type: functional, cell-based
Outline: (§1)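 ⁴⁵Ca²⁺ uptake into rat pituitary GH3 cells depolarized with 50 mM K⁺, used as the measure of channel activation. EC50 is the test concentration producing 50% of the maximal uptake obtained with Bay K 8644.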

GH3 [4] = assay: Tested for the 50% of the maximal [Ca2+] uptake produced by Bay K 8644 at 10 uM in rats; type: functional, Rattus norvegicus
GH3 [5] = assay: Tested for the increase in [Ca2+] uptake into rat pituitary growth hormone3 (GH3) cells; type: functional, cell-based; outline: as §1
GH3 [6] = assay: Tested for the increase in [Ca2+] uptake into rat pituitary growth hormone3 (GH3) cells at 10 uM; type: functional; details: read-out: Inhibition
Outline: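 Rat pituitary GH3 cells were depolarized with 50 mM K⁺ and ⁴⁵Ca²⁺ uptake was measured at a single 10 µM test concentration. Response is expressed relative to the maximal uptake produced by Bay K 8644.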

Cavia porcellus [7] = species: Cavia porcellus; assay: Tested for the force increase in guinea pig atria at 100 uM; type: functional; details: read-out: Inhibition
Outline: (§2)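 Guinea pig atria paced at 1 Hz, with developed tension recorded at a single test concentration (10, 30 or 100 µM). The increase is given as a percentage of the isoprenaline maximum.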

Cavia porcellus [8] = species: Cavia porcellus; assay: Tested for the force value required to increase developed tension to 50% of the isoprenaline maximum at 10 uM; type: functional
GH3 [9] = assay: Tested for the 50% of the maximal [Ca2+] uptake produced by Bay K 8644 at 1 uM in rats; type: functional, Rattus norvegicus
Cavia porcellus [10] = species: Cavia porcellus; assay: Tested for the force increase in guinea pig atria at 10 uM; type: functional; outline: as §2
GH3 [11] = assay: Tested for the inhibition of [Ca2+] uptake into rat pituitary growth hormone3 (GH3) cells at 10 uM; type: functional
Cavia porcellus [12] = species: Cavia porcellus; assay: Tested for the force increase in guinea pig atria at 30 uM; type: functional; outline: as §2

SMILES	EC50 (Cavia porcellus [1]) [µM]	EC50 (GH3 [5]) [µM]	other results
COC(=O)c1c(C)[nH]c(C)c1C(=O)c1ccccc1Cc1ccccc1	0.049	–	Max (Cavia porcellus [2]): 105%; EC50 (GH3 [3]): 0.016 µM; Max (GH3 [4]): 383%
COC(=O)c1c(C)[nH]c(C)c1C(=O)c1ccccc1F	70	1.3	–
COC(=O)c1c[nH]c(C)c1C(=O)c1ccccc1Cc1ccccc1	0.144	0.089	–
COC(=O)c1c(C)[nH]c(C)c1C(=O)c1ccccc1Br	8.95	2.4	–
COC(=O)c1c(C)[nH]c(C)c1C(=O)c1ccccc1[N+](=O)[O-]	–	–	Ca2+ uptake increase (% of Bay K 8644 maximum) at 10 µM (GH3 [6]): 0%; Atrial force increase (% of isoprenaline maximum) at 100 µM (Cavia porcellus [7]): 17%
COC(=O)c1c(C(=O)c2ccccc2Cc2ccccc2)c[nH]c1C	0.46	0.42	–
COC(=O)c1c(C)[nH]c(C)c1C(=O)c1c(Cl)cccc1Cl	–	–	Ca2+ uptake increase (% of Bay K 8644 maximum) at 10 µM (GH3 [6]): 0%; Atrial force increase (% of isoprenaline maximum) at 100 µM (Cavia porcellus [7]): 0%
COC(=O)c1c(C)[nH]c(C)c1C(=O)c1cc(Cl)ccc1Cl	3.98	0.6	–
COC(=O)c1c(C)[nH]c(C)c1C(=O)c1ccccc1OC	–	–	Ca2+ uptake increase (% of Bay K 8644 maximum) at 10 µM (GH3 [6]): 0%; Atrial force increase (% of isoprenaline maximum) at 100 µM (Cavia porcellus [7]): 44%
COC(=O)c1c(C)[nH]c(C)c1C(=O)c1ccccc1C(F)(F)F	4.84	4.3	–
COC(=O)c1c(C)[nH]c(C)c1C(=O)c1ccccc1	21.9	5.4	–
COC(=O)c1c(C)[nH]c(C)c1C(=O)c1ccccc1C	9.47	3.6	–
COC(=O)c1c(C)[nH]c(C)c1C(=O)c1ccccc1I	5.9	3.4	–
COC(=O)C1=C(C)NC(C)=C([N+](=O)[O-])C1c1ccccc1C(F)(F)F (centres undefined)	1.95	–	Max (Cavia porcellus [8]): 61%; EC50 (GH3 [3]): 0.015 µM; Max (GH3 [9]): 100%
COC(=O)c1c[nH]cc1C(=O)c1ccccc1Cc1ccccc1	2.1	6.2	–
COC(=O)c1c(C)[nH]c(C)c1C(=O)c1ccccc1OC(=O)c1ccccc1O	3.8	0.5	–
COC(=O)c1c(C)[nH]c(C)c1C(=O)c1ccc(Cl)cc1Cl	–	–	Ca2+ uptake increase (% of Bay K 8644 maximum) at 10 µM (GH3 [6]): 0%; inhibition at 10 µM (Cavia porcellus [10]): 40%
COC(=O)c1c(C)[nH]c(C)c1C(=O)c1ccccc1Cl	14	3.3	–
COC(=O)c1c(C)[nH]c(C)c1C(=O)c1cccc(Cl)c1Cl	–	–	inhibition at 10 µM (GH3 [11]): 0%; inhibition at 30 µM (Cavia porcellus [12]): 18%
COC(=O)c1ccccc1C(=O)c1c(C)[nH]c(C)c1C(=O)OC	–	–	Ca2+ uptake increase (% of Bay K 8644 maximum) at 10 µM (GH3 [6]): 0%; Atrial force increase (% of isoprenaline maximum) at 100 µM (Cavia porcellus [7]): 16%
